In ChEMBL document CHEMBL1135632, “Synthesis and investigation of conformationally restricted analogues of lavendustin A as cytotoxic inhibitors of tubulin polymerization” (J Med Chem, 2002):

Columns and labels:
Homo sapiens [1] = organism: Homo sapiens; assay: Cytotoxicity against renal SN12C; format: functional
Outline: (§1)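 NCI human cancer cell line screen. Compounds were tested from 10^-4 to 10^-8 M, and GI50 was taken as the concentration giving 50% growth inhibition. Agents whose mean graph midpoint across about 55 lines was 10 μM or less on the first determination were assayed a second time, with standard deviations calculated. Agents above 10 μM were not evaluated further.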

Homo sapiens [2] = organism: Homo sapiens; assay: Cytotoxicity against lung HOP-62; format: functional; outline: as §1
Homo sapiens [3] = organism: Homo sapiens; assay: Cytotoxicity against prostate DU-145; format: functional; details: DU-145, Prostate gland; outline: as §1
Homo sapiens [4] = organism: Homo sapiens; assay: Cytotoxicity against ovarian OVCAR-3; format: functional; outline: as §1
[5] = (§2) Cytotoxicity against leukemia CCRF-CEM; format: functional; details: Homo sapiens; outline: as §1
Homo sapiens [6] = organism: Homo sapiens; assay: Cytotoxicity against CNS SF-539; format: functional; details: CNSSF-539; outline: as §1
Homo sapiens [7] = organism: Homo sapiens; assay: Cytotoxicity against colon HCT116; format: functional; details: HCT-116; outline: as §1
Homo sapiens [8] = organism: Homo sapiens; assay: Cytotoxicity against melanoma UACC-62; format: functional; outline: as §1
Homo sapiens [9] = organism: Homo sapiens; assay: Cytotoxicity against breast MDA-MB-435; format: functional; outline: as §1
Tubulin = Tubulin (Bos taurus, UniProt Q6B856+Q862L2+Q862F3); assay: Inhibition of tubulin polymerization at concentration 10 uM; format: functional
[10] = as §2; format: cell-based; details: human, CCRF-CEM leukemia cells
Tubulin (Bos taurus) = assay: Inhibition of tubulin polymerization at concentration 10 uM

Row | IC50 (Tubulin) | IC50 (Tubulin (Bos taurus)) | SMILES | GI50 (Homo sapiens [1]) | GI50 (Homo sapiens [2]) | GI50 (Homo sapiens [3]) | GI50 (Homo sapiens [4]) | GI50 [5] | GI50 (Homo sapiens [6]) | GI50 (Homo sapiens [7]) | GI50 (Homo sapiens [8]) | GI50 (Homo sapiens [9]) | GI50 [10]
1 | 3.6 µM |  | CCCCCCNC(=O)c1cc(NCc2cc(O)ccc2O)ccc1O | 6.1 µM | 19 µM | 15 µM | 4 µM | 0.56 µM | 2.3 µM | 17 µM | 12 µM | 15 µM | 
2 | 5.9 µM |  | O=C1c2c(O)ccc(NCc3cc(O)ccc3O)c2CN1CCc1ccc(F)cc1 | 16 µM | 19.6 µM | 24.6 µM | 8.8 µM | 1.8 µM | 14.4 µM | 18.7 µM | 13.3 µM | 15.6 µM | 
3 | 5.9 µM |  | COc1ccc(NCc2cc(O)ccc2O)c2c1C(=O)N(CCc1ccc(F)cc1)C2 | 20.4 µM | 31.4 µM | 16.1 µM | 8.4 µM | 3.4 µM | 14.4 µM | 20.4 µM | 19.1 µM | 14 µM | 
4 | 4 µM |  | O=C(NCCc1ccc(F)cc1)c1cc(NCc2cc(O)ccc2O)ccc1O | 0.58 µM | 0.28 µM | 0.27 µM | 0.15 µM | 0.22 µM | 0.32 µM | 0.33 µM | 0.41 µM | 0.047 µM | 
5 | 3.7 µM |  | Oc1ccc(O)c(CNc2ccc(O)c(/C=C\CCc3ccccc3)c2)c1 | 17.8 µM | 20.5 µM | 34 µM | 21.9 µM | 0.7 µM | 11.6 µM | 19.3 µM | 15.9 µM | 17.1 µM | 
6 | 3.6 µM |  | O=C(NCCc1ccccc1)c1cc(NCc2cc(O)ccc2O)ccc1O | 18 µM | 20 µM | 16 µM | 7.7 µM | 2.7 µM | 17 µM | 18 µM | 14 µM | 19 µM | 
7 | 7.4 µM |  | O=C1c2c(O)ccc(NCc3cc(O)ccc3O)c2CN1CCc1ccccc1 | 12.9 µM | 26.8 µM | 14.5 µM | 6.2 µM | 2.3 µM | 23.1 µM | 19.9 µM | 10.1 µM | 14.8 µM | 
8 |  | 9.5 µM | COc1ccc(NCc2cc(O)ccc2O)c2c1C(=O)N(CCc1ccccc1)C2 |  |  |  |  |  |  |  |  |  | 
9 | 7.2 µM |  | Oc1ccc(O)c(CNc2ccc(O)c(/C=C/CCc3ccccc3)c2)c1 | 21.4 µM | 35.4 µM | 18.7 µM | 20.4 µM | 1.1 µM | 16.3 µM | 30.4 µM | 18 µM | 5.7 µM | 

Row | SMILES | IC50 (Tubulin) | IC50 (Tubulin (Bos taurus)) | GI50 (Homo sapiens [1]) | GI50 (Homo sapiens [2]) | GI50 (Homo sapiens [3]) | GI50 (Homo sapiens [4]) | GI50 [5] | GI50 (Homo sapiens [6]) | GI50 (Homo sapiens [7]) | GI50 (Homo sapiens [8]) | GI50 (Homo sapiens [9]) | GI50 [10]
10 | CCCCCCn1c(=O)oc2ccc(NCc3cc(O)ccc3O)cc2c1=O | 6 µM |  | 4.2 µM | 14.8 µM | 13.8 µM | 1.7 µM | 0.27 µM | 2.4 µM | 3.2 µM | 3.2 µM | 3.9 µM | 
11 | O=c1oc2ccc(NCc3cc(O)ccc3O)cc2c(=O)n1CCc1ccccc1 | 8.3 µM |  | 9.6 µM | 21.4 µM | 15.3 µM | 3.6 µM |  | 8.9 µM | 4.6 µM | 6 µM | 5.6 µM | 1.3 µM
12 | O=c1oc2ccc(NCc3cc(O)ccc3O)cc2c(=O)n1CCc1ccc(F)cc1 | 6.8 µM |  | 6.6 µM | 17.2 µM | 17.7 µM | 2.8 µM | 0.78 µM | 5.1 µM | 4.2 µM | 7 µM | 4.9 µM | 
